Source: PubChem
Cneo AK release = Cryptococcus neoformans lysis via adenylate kinase release. AID 651654. C. neoformans lysis, adenylate kinase release luminescence, 4 h; normalised: neutral wells 0, clomiphene wells 100. actives 0.2% (n = 360,000). lysis activity, % at 15 µM;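 active = mean lysis activity across replicates of at least 80%, whatever share of replicates individually reach that level; inactive = mean lysis activity below 80%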
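Material – Cryptococcus neoformans yeast cells · Quantity – 5 × 10^6 yeast cells/mL · Buffer or medium – YPD medium · Compound – single dose · Timing – 4 h static compound exposure, 37 °C, read 1 h post-reagent · Signal – adenylate kinase release luminescence · Read-out basis – lysis from increased AK signal · Benchmarks – Clomiphene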
F508del corr = CFTR F508del correction in bronchial cells; CFBE cells, YFP halide quenching; stimulated with forskolin plus potentiator P3; % fluorescence drop versus neutral controls; activity (quench increase), % at 7.58 µM; actives 0.36% (n = 350,000); AID 720511;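 active = mean added fluorescence quench of at least 8% versus neutral control, with both replicates also reaching 8%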;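 note: cells transiently co-express mutant CFTR-F508del with the halide-sensitive YFP; corrector assay measuring rescue of mutant channel to the surface after 24 h compound exposure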
DENV2 CPE rescue = DENV2-induced cell death inhibition | DENV2-infected cells, cytopathic effect rescue, plate reader | CPE inhibition, % at 9.99 µM | actives 1.7% (n = 350,000); in the data active = CPE inhibition above about 20%, passing the limit was not always enough; tested in BHK-21 cells;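 note: 0% = median of neutral control wells and 100% = median of positive control wells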
PGC1a acetyl inh = modulators of PGC1a acetylation; U2OS PGC1a acetylation, AlphaScreen anti-acetyl-lysine; with virally co-expressed GCN5 acetyltransferase; actives 0.17% (n = 350,000); inhibition, % at 15.6 µM; AID 651687;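 active = every replicate shows inhibition of at least 40%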;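 note: 0% = neutral control wells and 100% = positive control wells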
FN deposit inh = fibronectin deposition inhibition; inhibition, % at 12.6 µM; actives 0.086% (n = 350,000); AH1F fibroblasts, Alexa488-fibronectin deposition fluorescence, overnight;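 active = mean inhibition across replicates of 30% or more, regardless of how many single replicates reach that level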;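 note: positive control wells lacked labelled fibronectin entirely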
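Test system: AH1F fibroblast monolayer depositing Alexa488-labelled fibronectin into matrix. Input: 10000 cells per well. Technique: fluorescence, ex 485 nm, em 525 nm. Buffer or medium: DMEM plus 2% serum, read in PBS. Timing: 1 h cell adhesion before compound, then overnight fibronectin incubation. Compound: single dose, pinned. Read-out basis: inhibition from reduced deposited-fibronectin fluorescence.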
XiGFP reactiv = activators of X-chromosome reactivation in mouse fibroblasts; actives 0.055% (n = 360,000); activation, % at 7.58 µM; XiGFP mouse fibroblasts, % GFP-positive cells imaging, 3 d; cells co-treated with 5-aza-dC sensitizer; scaled so ellipticine positive control = 100%;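 active = mean normalized replicate activation at least 10% and every replicate at or above 10%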;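 note: 0% = median of on-plate neutral control wells and 100% = ellipticine 6 µM median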
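System: XiGFP fibroblasts, SV40-immortalized. Medium: DMEM plus 5-aza-dC sensitizer. Doses: single point. Timing: 3 d treatment, 15 min room-temperature fixation. Control set: ellipticine 6 µM.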
* marks the source's active call; other numbers are inactive results; ? = inconclusive; . = not tested or not shown. Rows were chosen to be rich in hits. Some 1.9% of all compounds tested hit in one or more screens of this group.

SMILES	Cneo AK release	F508del corr	DENV2 CPE rescue	PGC1a acetyl inh	FN deposit inh	XiGFP reactiv
C[C@@H]1CCCCO[C@@H](CN(C)C(=O)C2CCCCC2)[C@H](C)CN([C@H](C)CO)C(=O)c2cc(NC(=O)c3ccncc3)ccc2O1	9	2	136*	-12	.	-1
CC(C)(O)C#Cc1ccc([C@H]2[C@H]3CN(C(=O)c4ccc(F)cc4)CCCCN3[C@H]2CO)cc1	0	0	-2	8	.	0
CC(C)NC(=O)[C@@]1(C)c2ccccc2C(=O)N(Cc2cc(C(F)(F)F)cc(C(F)(F)F)c2)[C@H]1c1ccc(CO)cc1	.	0	.	11	.	.
O=C(Nc1nc(-c2ccco2)c(-c2ccco2)s1)c1c(F)cccc1Cl	-1	1	-1	-2	1	0
Cn1c(SCC(=O)Nc2ccc(F)cc2)nnc1-c1cccnc1	0	2	22*	-2	-1	0
COc1ccc(S(=O)(=O)Nc2ccc3c(c2)C(=O)N([C@H](C)CO)C[C@@H](C)[C@@H](CN(C)Cc2ccc4c(c2)OCO4)OCCCC[C@@H](C)O3)cc1	7	1	21*	-27	3	0
C[C@H]1CN([C@@H](C)CO)C(=O)c2cc(C#CC(C)(C)O)cnc2O[C@@H]1CN(C)Cc1cccc(F)c1	.	-1	.	-6	6	0
CC(C)C[C@H]1COCc2cn(nn2)CC[C@H](Cc2cccc(Cl)c2)C(=O)N1	.	.	.	.	-1	0
COc1ccc(-c2ccc([C@H]3[C@@H](CO)N4CCCCN(C(=O)NC(C)C)C[C@H]34)cc2)cc1	1	0	31*	4	.	0
C[C@H](CO)N1C[C@H](C)[C@H](CN(C)Cc2ccccc2)Oc2cc(C#Cc3ccccn3)ccc2S1(=O)=O	99*	2	?	-23	3	1
Cc1ccc(OCC(=O)Nc2ccc3c(c2)C(=O)NC3=O)cc1	2	-1	-2	.	.	0
C[C@@H]1CN([C@H](C)CO)C(=O)Cc2cc(NS(C)(=O)=O)ccc2O[C@@H]1CN(C)Cc1ccc(Cl)c(Cl)c1	-1	3	-8	-6	.	0
COCC(=O)Nc1ccc2c(c1)C(=O)N(C)[C@@H]1CC[C@H](CC(=O)NCCc3ccncc3)O[C@H]1CO2	-3	-1	-1	2	-6	0
COc1ccc(C(=O)NN2C(=S)N(c3ccc(OC)cc3)C(=O)C2CC(N)=O)cc1 (configuration not stated)	.	0	9	.	1	0
Cc1noc(C)c1NC(=O)N(C)C[C@H]1Oc2ccc(NS(=O)(=O)c3cccs3)cc2C(=O)N([C@@H](C)CO)C[C@@H]1C	-3	-1	38*	-9	.	0
O=C1C=C(c2ccc3ncccc3c2)C[C@@H](c2ccc3c(c2)OCO3)C1	-2	9.8*	10	.	4	2
CCCCCC(=O)N1C[C@H](n2cc(-c3ccc(F)cc3)nn2)[C@@H](O)C[C@@H]1c1ccc(C)cc1	7	-3	0	67*	-2	0
O=C(Oc1c(CN2CCOCC2)cc(Cl)c2cccnc12)c1ccccc1Br	2	-14	41*	17	7	0
C[C@H](CO)N1C[C@H](C)[C@H](CN(C)S(=O)(=O)c2ccc(F)cc2)Oc2ncc(-c3ccccc3)cc2C1=O	.	2	.	-2	-7	-1
Cc1nc(CS(=O)(=O)c2ccc(Cl)cc2)cc(N2CCOCC2)n1	-1	.	.	11	.	.
CCOC(=O)c1cc(-c2ccccc2C)nn1Cc1cc(C)no1	-12	0	32*	-6	-1	0
CO[C@@H]1CN(C)C(=O)c2ccc(NC(=O)Nc3cc(F)ccc3F)cc2OC[C@@H](C)N(C(=O)c2ccccn2)C[C@H]1C	4	1	87*	-2	5	0
COc1ccc2[nH]c(C)cc(=O)c2c1	8	.	.	.	.	.
CN1CCN(C(=O)C[C@@H]2C[C@@H]3c4cc(NC(=O)NC5CCCCC5)ccc4O[C@@H]3[C@@H](CO)O2)CC1	3	-1	29*	-2	4	0
